Assay outcomes: PubChem, several laboratories
Sampled rows, rich in hits. Any-hit rate of the full collection: about 2.9%.
SENP8 block-1: SENP8 protease inhibitors, primary screen, biochemical, luminescence | Sentrin-specific protease 8 (Homo sapiens), Q96LD8 | purified SENP8, Z-RLRGG-aminoluciferin cleavage | inhibition, % at 10 µM | 330,000 tested, 1.2% active; in the data active = inhibition above about 50%
SENP7 inh: SENP7 protease inhibitors, primary screen, biochemical, luminescence, uHTS; Sentrin-specific protease 7 (Homo sapiens), Q9BQF6; recombinant SENP7, Z-RLRGG-aminoluciferin luminescence, 40 min; inhibition, % at 5 µM; 330,000 tested, 1.5% active; AID 434973, 2010;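 active = inhibition above about 50% at the single test dose, limit read from the data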;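 also: plate controls were DMSO with enzyme for no effect and no enzyme buffer wells for full effect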
Target sequence (Q9BQF6 706-1050 limits assumed): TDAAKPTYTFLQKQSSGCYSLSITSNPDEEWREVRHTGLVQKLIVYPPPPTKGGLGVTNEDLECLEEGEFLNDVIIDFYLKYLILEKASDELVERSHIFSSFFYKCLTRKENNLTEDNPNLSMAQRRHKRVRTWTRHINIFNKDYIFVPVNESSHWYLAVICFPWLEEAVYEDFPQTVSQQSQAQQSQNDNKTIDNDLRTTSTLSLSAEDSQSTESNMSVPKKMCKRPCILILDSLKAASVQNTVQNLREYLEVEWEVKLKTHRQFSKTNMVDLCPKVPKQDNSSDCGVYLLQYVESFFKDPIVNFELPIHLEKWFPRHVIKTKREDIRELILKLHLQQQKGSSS
SENP1 FRET inh: human SENP1 catalytic domain inhibitors, primary screen, biochemical, FRET, uHTS. Sentrin-specific protease 1 (Homo sapiens), Q9P0U3. recombinant SENP1 catalytic domain, CyPet-SUMO1-YPet FRET cleavage. inhibition, % at 10 µM. 360,000 tested, 0.21% active;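 active = inhibition at least 30% at 10 µM, raw YFP signal under a set limit, fluorescence ratio 0.5 to 1.5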;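 also: 0% = enzyme with DMSO and 100% = no enzyme wells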
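Controls: no-enzyme wells low, DMSO-plus-enzyme wells high control. Test system: human recombinant His6-tagged SENP1 catalytic domain enzyme. Reagent: SFCypet-SUMO1-SFYpet FRET protein substrate, 25 nM final. Doses: one dose per compound, 10 µM, 0.5% DMSO. Detection: FRET, CFP and YFP emission. Timing: 50 min reaction at room temperature.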
SENP6 block: SENP6 protease inhibitors, primary screen, biochemical, luminescence, uHTS; Recombinant SENP6 catalytic domain, aminoluciferin luminescence; inhibition, % at 10 µM; 330,000 tested, 1.8% active;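 active = inhibition above about 50% at the single tested dose, limit read from the data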;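 also: plate controls were DMSO wells with enzyme for no effect and DMSO wells lacking enzyme for full effect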
SENP8 block-2: human SENP8 protease inhibitors, primary screen, biochemical, fluorescence, Nedd8 protein substrate, uHTS. Sentrin-specific protease 8 (Homo sapiens), Q96LD8. recombinant SENP8. inhibition, % at 20 µM. 360,000 tested, 0.64% active. AID 602440, 2012; in the data active = inhibition mostly above about 40%, no sharp cut-off; inactive = mostly below about 27%
HSP90 inh: HSP90 inhibitors, primary screen, cell lysate, luminescence. Rabbit reticulocyte lysate, luciferase refolding luminescence, 3 h. inhibition, % at 5.6 µM. 290,000 tested, 0.91% active;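 active = inhibition above the screen-wide mean plus 3 SD, computed separately per campaign, cut at about 16% in these data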;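 also: 0% = DMSO wells and 100% = 60 µM geldanamycin wells; inhibitors lower the luminescence because luciferase stays unfolded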
SENP8 conf: human SENP8 protease inhibitors, confirmation, biochemical, Nedd8 protein substrate, single concentration; AID 624319, 2012; shares compounds with SENP8 block-2; 1,400 tested, 15% active; purified SENP8, Nedd8-AMC/pro-Nedd8 cleavage fluorescence, 30 min; inhibition, % at 25 µM; in the data active = inhibition mostly above about 39%, no sharp cut-off; inactive = mostly below about 34%
SENP1 conf: human SENP1 catalytic domain inhibitors, confirmation, biochemical, FRET endpoint, single concentration | shares compounds with SENP1 FRET inh | recombinant SENP1, CyPet-SUMO1-YPet FRET cleavage | inhibition, % at 10 µM | 520 tested, 34% active; in the data active = inhibition mostly above about 35%, no sharp cut-off; inactive = mostly below about 32%;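 also: 0% = enzyme with DMSO and 100% = no enzyme control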
SENP1 kin conf: human SENP1 catalytic domain inhibitors, confirmation, biochemical, kinetic FRET, single concentration | shares compounds with SENP1 FRET inh | recombinant SENP1, CyPet-SUMO1-YPet FRET kinetic cleavage | inhibition, % at 10 µM | 520 tested, 26% active; in the data active = inhibition mostly above about 32%, no sharp cut-off; inactive = mostly below about 29%;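 also: 0% = DMSO with enzyme and 100% = no enzyme substrate only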
* = called active by the depositor; . = no result given.

SMILES	SENP8 block-1	SENP7 inh	SENP1 FRET inh	SENP6 block	SENP8 block-2	HSP90 inh	SENP8 conf	others
Cc1ccc(C)c(Cn2nnc3c(=O)[nH]c(C4CCN(S(=O)(=O)c5ccc(S(=O)(=O)NC6CC6)cc5)CC4)nc32)c1	-6.4	-6.1	1.1	-3.8	0.7	11.7	.
COc1cc(OC)c(C=CC(=O)c2ccccc2O)c(OC)c1	.	.	4.0	.	42.2*	.	13.0
CCCNc1nc2ccccc2n2c(C)nnc12	5.8	5.8	30.8*	-8.4	3.2	5.6	.	SENP1 conf=5.2;SENP1 kin conf=9.8
C/C(=N\Nc1nc2ccccc2[nH]1)c1cc2ccccc2o1	-14.8	1.9	-26.0	-9.9	-202.8	-2.9	.
CCCCNC(=O)c1onc(CS(=O)(=O)c2ccccn2)c1C(=O)NCCCC	-3.5	-0.4	-0.2	11.3	9.0	.	.
NC(=S)Nc1cccc2cccnc12	3.1	3.8	0.9	-4.5	5.0	6.6	.
COC/C=C/C1=CC2=CC(=O)C(C)(OC(=O)c3cnc4ccccc4n3)C(=O)C2=CN1CCOC (stereo not drawn)	5.2	8.3	-13.8	20.0	54.4*	.	47.4*
O=[N+]([O-])c1ccc(C=NNc2ccccc2)cc1	.	.	71.6*	.	44.3*	.	24.9	SENP1 conf=59.0*;SENP1 kin conf=43.0*
O=C(NCCCN1CCN(c2ccccc2F)CC1)Nc1ccccc1[N+](=O)[O-]	-9.2	7.7	1.4	8.8	43.5*	1.8	19.4
COC(=O)/C=C1\S/C(=N/NC(=O)c2ccc(OC)cc2)NC1=O	1.9	-3.6	53.9*	7.7	2.7	0.6	.	SENP1 conf=6.8;SENP1 kin conf=7.6
CC1=C/C(=C\C=C(C#N)C#N)N(C)c2ccccc21	4.0	3.1	71.5*	-19.1	49.8*	4.7	10.2
O=C1/C(=C\c2ccc3ccccc3c2)CCCc2ccccc21	22.3	31.2	-1.1	-15.2	18.7	-1.9	.
CCC(=O)N(CCC(Cc1ccccc1)c1ccc2c(c1)OCO2)Cc1ccccc1F (stereo not drawn)	8.0	2.3	1.8	7.0	40.1*	0.5	13.6
COc1ccc2ccn(S(=O)(=O)c3ccccc3)c2c1	8.0	-1.8	-0.9	7.3	7.7	-4.2	.
C[C@@H]1CN([C@H](C)CO)C(=O)Cc2cc(NC(=O)Nc3ccccc3)ccc2O[C@@H]1CN(C)C(=O)Nc1ccc2c(c1)OCO2	-10.5	-6.2	1.5	-27.9	13.0	.	.
CC1(OC(=O)CCc2ccccc2)C(=O)C=C2C=C3CCCN3C=C2C1=O (stereo not drawn)	7.1	4.7	-11.9	7.8	55.0*	.	42.6*
CCN1C/C(=C/c2ccc(OC)c(O)c2)C(=O)/C(=C/c2ccc(OC)c(O)c2)C1	6.9	0.7	0.6	-15.8	4.2	13.7	.
COC(=O)CCCC1=CC2=CC(=O)C(C)(OC(=O)c3cccs3)C(=O)C2=CN1C1CCCC1 (stereo not drawn)	9.3	3.1	-15.5	7.5	45.6*	.	49.1*
CCOC(=O)Cn1c(C)nc2c(C(=O)OCC)sc(C)c2c1=O	2.4	1.8	2.1	-22.1	-241.4	-2.4	.
Cc1ccc(NC(=O)CSCc2c(C)noc2C)cc1C	-7.2	-11.1	0.0	-16.6	40.2*	-1.1	24.6
CN(N=Cc1cccc2cccnc12)c1ccc([N+](=O)[O-])cc1[N+](=O)[O-]	.	.	31.4*	.	41.4*	.	10.0	SENP1 conf=34.5*;SENP1 kin conf=22.4
CCN(C(=O)c1cn(C)c(=O)c2cc(OC)c(OC)cc12)c1cc(OC)ccc1OC	-1.4	-0.4	0.9	-12.6	42.6*	1.0	13.3
Cc1ccc(/C=C2\SC(=S)N(CCC(=O)NNC(=O)c3ccc(O)cc3)C2=O)cc1	-8.1	-3.8	0.8	3.0	22.8	-1.0	.
